Drawing on ChEMBL document CHEMBL4513216, “Probing the Open Global Health Chemical Diversity Library for Multistage-Active Starting Points for Next-Generation Antimalarials” (ACS Infect Dis, 2020), this text covers cytotoxicity for 97 compounds.

The series can be described thus: Toxicity liver stage against HepG2, at 10uM. It counts as cell-based. Details: test concentration 10 uM, cell line HepG2-A16-CD81EGFP. As to conditions: human, HepG2-A16-CD81EGFP cells; read-out: INHIBITION
In outline:
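Uninfected HepG2-A16-CD81EGFP cells, 3 × 10^3 per well, 1536-well, plated on prespotted compound at 10 μM final, parasite-free screening media added to match infected plates; puromycin 10 μM positive, DMSO 0.5% negative; run in parallel with 48 h PbLuc assay at 37 °C, 5% CO2; viability by CellTiter-Glo luminescence, normalized to controls.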
Consider `CCOc1ccc(NC(=O)N(CCN(C)C)C(C)c2ccncc2)cc1` (configuration not stated), for which the cytotoxicity at 10 µM turned out to be 5.42%.

On to `COc1ccc(-c2noc([C@@H](C)NC(=O)CC(C)C)c2C(=O)O)cc1`, for which the cytotoxicity at 10 µM came to 2.05%. On to `COCCNC(=O)c1cnc(N(C)C)nc1C`, for which the cytotoxicity at 10 µM is -5.33%. Consider `CCc1cc(=O)[nH]c2nnc(SCC(=O)N3CCC(C)CC3)n12`, for which the cytotoxicity at 10 µM was -5.43%. As for `CCCS(=O)(=O)N1CCN(CC(F)(F)F)CC1`, the cytotoxicity at 10 µM is -3.29%. As for `Cn1c(C(=O)N2CCOCC2)nc2c1CCN(c1ncccn1)C2`, the cytotoxicity at 10 µM turned out to be 1.7%. The value for `CN(C)C(=O)[C@@H]1C[C@@H]2CCN(C3CCOCC3)C[C@@H]2O1` was -7.56%; that for `Cn1cc(CN2CCN3C[C@H](Oc4cccnc4)C[C@H]3C2)cn1` was 3.07%. As for `Cc1ccc(CN2C[C@@H]3COC[C@]3(COc3ccc(C#N)cn3)C2)o1`, the cytotoxicity at 10 µM is 0.777%. The value for `CCS(=O)(=O)N1CCC2(CC1)CN(c1cncnc1)C(=O)CO2` was 6.91%; that for `Cc1nc(N2CCCC2)nc2c1CCN(C(=O)N(C)C)CC2` was 7.05%. The value for `Cc1ccc(-n2nnc(C(=O)O)c2C)c(C)c1` was -0.185%; that for `CC(C)CNC(=O)c1c(-n2cnnn2)sc2c1CCC2` was -4.56%; that for `CCS(=O)(=O)Nc1ccn(Cc2ccc(F)cc2Cl)n1` was 3.18%. Consider `Cc1c(CN2Cc3nccn3CC2c2ccccc2)cnn1C` (configuration not stated), for which the cytotoxicity at 10 µM is -1.13%.

As to `Cn1ccc(C(=O)N2CCCC2c2cc(CO)[nH]n2)n1` (configuration not stated), the cytotoxicity at 10 µM came to 4.95%.

`Cc1c[nH]nc1C1CN(c2ncccn2)CCO1` (configuration not stated): the cytotoxicity at 10 µM was found to be 4.37%. Regarding `CN(Cc1ccc(F)cc1)[C@@H]1CN(S(C)(=O)=O)C[C@H]1O`, the cytotoxicity at 10 µM is -3.22%. On to `COCC(=O)NCCc1nc(N(C)C)ncc1-c1ccncc1`, for which the cytotoxicity at 10 µM is -3.46%. `CN(Cc1ccc(F)cc1)CC1(O)CCN(C(=O)c2ccccn2)C1` (configuration not stated): the cytotoxicity at 10 µM was -3%. Turning to `O=C1NCc2ccccc2CC12CCCN(Cc1ccsc1)C2` (configuration not stated), the cytotoxicity at 10 µM turned out to be 11%. The value for `Cc1cnn(CC2CCN(CC(O)COc3ccccc3)CC2)c1` (configuration not stated) was -1.62%. On to `Cc1cc(C)n(CC(C)NC(=O)C2(c3ccc(F)cc3)CC2)n1` (configuration not stated), for which the cytotoxicity at 10 µM came out at 11.5%. For the compound `Cc1ccc(NCc2ccc(C#N)cc2)cc1-n1cnnn1`, the cytotoxicity at 10 µM was -0.657%.

As to `Cc1ccc(C(=O)NS(=O)(=O)c2ccc3c(c2)OCCCO3)o1`, the cytotoxicity at 10 µM is 2.91%. As to `CCN(CCCc1ccccc1C)S(C)(=O)=O`, the cytotoxicity at 10 µM turned out to be 2.86%. For `COc1ccc(NC(=O)N2CCC(c3noc(C)n3)CC2)cc1C` the value was 17.2%; for `COCCN(C)CC1CCCN1S(=O)(=O)Cc1ccccc1F` (configuration not stated), 6.84%. For the compound `Cc1cc(C)c2cc(C(=O)N3CCNC(=O)C3)[nH]c2c1`, the cytotoxicity at 10 µM was -13.1%. Take `COc1ccc(CN(C)Cc2c(C)noc2C)c(Cl)c1OC`: the cytotoxicity at 10 µM was -1.22%.

Turning to `CCc1nc2n(n1)CC(NCc1cn(C)nc1-c1cccnc1)CC2` (configuration not stated), the cytotoxicity at 10 µM was -5.95%. Consider `O=C(CC1CCCC1)NCCNCc1cccc2c1OCCO2`, for which the cytotoxicity at 10 µM is -0.912%.

As to `O=C(NCc1nncn1C1CC1)C1(c2ccc(F)cc2)CCCC1`, the cytotoxicity at 10 µM is -1.89%. As for `Cc1noc(C)c1CCC(=O)NC(C)c1nnc2n1CCCCC2` (configuration not stated), the cytotoxicity at 10 µM is -1.18%.

Consider `CC(C)OCCC(=O)NCCC(=O)N1CCN(c2ccccn2)CC1`, for which the cytotoxicity at 10 µM worked out at 2.56%.

In the case of `CC(C)c1nn(C)c(N2CCOCC2)c1CNCc1cscn1`, the cytotoxicity at 10 µM was -3.83%. Turning to `O=C(CO)N1CCN(C(=O)c2coc3ccccc23)CC1`, the cytotoxicity at 10 µM was 3.16%. With `CC(C)Nc1ncccc1C(=O)NCc1ncc[nH]1`, the cytotoxicity at 10 µM is -7.9%. The value for `COc1ccc(F)c(NCC(C)(C)S(C)(=O)=O)c1` was -3.18%; that for `c1cnn(-c2ccc(CCNC3CCN(C4CC4)C3)cc2)c1` (configuration not stated) was 2.84%. For `O=C1C(NCc2ccccc2O)CCN1Cc1ccccc1` (configuration not stated) the value was -9.11%; for `CNS(=O)(=O)CC(=O)NC(C)Cc1ccc(-c2ccccc2)cc1` (configuration not stated), 7.69%; for `CN(C)C(=O)N1CCN(C(=O)c2ccc(Cl)c(Cl)c2)C(C)(C)C1`, -4.71%.

Turning to `Cc1cnn(C2CN(Cc3noc(C4CC4)n3)C2)c1`, the cytotoxicity at 10 µM stood at 4.34%. For the compound `CN(C(=O)c1ccc(OCC(F)F)nc1)c1ccc2c(c1)CCO2`, the cytotoxicity at 10 µM came to 13.6%. Take `CC(C#N)CSc1ccccc1NCC(=O)NCc1ccccc1` (configuration not stated): the cytotoxicity at 10 µM is -7.89%. The value for `O=C(C1CC1)N1CCC2(CC1)OCCO2` was 1.75%; that for `Cc1ccc2c(c1)[C@@H](CC(=O)N(C)C)CCO2` was -3.78%; that for `CC[C@H](C)[C@H](N)C(=O)N1CC(=O)c2sc(Nc3ccc(F)cc3)nc2C1` was -1.44%. The value for `CCOC(=O)c1n[nH]cc1CN1CCCC(N(C)Cc2ccccc2)C1` (configuration not stated) was -1.44%; that for `FC(F)(F)c1ccnc(N2CCC(c3nccn3CC3CC3)CC2)n1` was 3.03%; that for `CN(C)CCNCC1(O)CCCN(Cc2cccc(F)c2F)C1=O` (configuration not stated) was -8.71%. In the case of `CN(Cc1ccon1)C(=O)CN1C(=O)OC(C)(C)C1=O`, the cytotoxicity at 10 µM was -108%. The value for `Cc1ccc2nc(C(=O)N3CC(c4cccnc4)C3)cn2c1` was -7.5%; that for `COCc1ccc(C(=O)N2CCCN(Cc3ccc(F)cc3)CC2)s1` was -1.78%; that for `CC(=O)N1CCCn2nc(CNC(=O)N3CCCCC3)cc2C1` was -3.91%. For `Cc1cc(C)n(CC2(CNC(=O)C(c3ccccc3F)N(C)C)CC2)n1` (configuration not stated), the cytotoxicity at 10 µM was found to be 1.64%.

For `Cc1cccc2[nH]c(C3CCCN(Cc4ccc(CO)o4)C3)nc12` (configuration not stated), the cytotoxicity at 10 µM was determined as 9.83%. With `CCC(CO)N(Cc1cccs1)C(=O)CNS(=O)(=O)c1cccs1` (configuration not stated), the cytotoxicity at 10 µM came out at 4.98%. With `COCC1CCN(C(=O)c2cn(Cc3ccccc3F)nn2)CC1`, the cytotoxicity at 10 µM came to 1.89%. With `CC(Cc1cnccn1)NC(=O)COc1ccc(F)cc1F` (configuration not stated), the cytotoxicity at 10 µM is -44.4%. With `COCCN(Cc1sccc1C)c1nc(C)nc2sccc12`, the cytotoxicity at 10 µM was -131%.

Consider `COc1ccc(-c2cccc(-c3ccn(CCN(C)C)n3)c2)nn1`, for which the cytotoxicity at 10 µM was -1.39%. Turning to `Fc1ccccc1C1(CNC2CCOC3(CCOCC3)C2)CCCC1` (configuration not stated), the cytotoxicity at 10 µM was -1.53%.

As for `CN1CCN(Cc2ccccc2Oc2ccc(C(N)=O)cn2)CC1`, the cytotoxicity at 10 µM is -23.6%.

Turning to `CC(C)[C@@H]1CN(Cc2cnc(C3CCCCC3)nc2)C[C@H]1N(C)C`, the cytotoxicity at 10 µM is -3.18%. The value for `CCO[C@H]1C[C@@H](O)C12CCN(C(=O)CCN1CCCC1=O)CC2` was 2.12%; that for `CC(C)[C@@H]1CN(Cc2ccccc2C#N)C[C@H]1C(=O)O` was 6.3%; that for `Cc1cc(=O)[nH]c(NCCNC(=O)CN2CCCCCC2)n1` was 3.28%. Take `O=C1CNCC(C(=O)N2CC(Oc3ccccc3Cl)C2)N1` (configuration not stated): the cytotoxicity at 10 µM stood at 10.9%. With `O=C1N(Cc2cccc(F)c2F)CCCC1(O)CNCc1ccccn1` (configuration not stated), the cytotoxicity at 10 µM is -9.28%. Take `Cc1cc(C(=O)N2C[C@@H](C(=O)O)[C@H](c3ccccc3C)C2)c(C)o1`: the cytotoxicity at 10 µM worked out at 16.8%. For the compound `O=C(O)c1coc(COc2cccc(F)c2)n1`, the cytotoxicity at 10 µM came out at 0.523%. Regarding `O=C1CCC(=O)N1c1nn(Cc2cccc(F)c2)cc1Cl`, the cytotoxicity at 10 µM is -6.61%. In the case of `COc1ccccc1CNc1cnn(CC(F)F)c1`, the cytotoxicity at 10 µM was -5.41%. Regarding `COc1ccc(CN(Cc2nc(C)no2)C2CCCCC2)cc1OC`, the cytotoxicity at 10 µM was -0.0185%.

As for `Cc1c(F)cc(C(=O)O)cc1S(=O)(=O)Nc1ccc(C#N)cc1`, the cytotoxicity at 10 µM is -6.04%. In the case of `NC(=O)c1cc(C2CCCN(CCCOc3ccc(F)cc3)C2)n[nH]1` (configuration not stated), the cytotoxicity at 10 µM is -16.4%. Turning to `CC(C)(C)c1cnc(CN2CCCCC2Cn2cccn2)o1` (configuration not stated), the cytotoxicity at 10 µM is -7.85%.

As for `COc1ccc(OC)c(C(=O)N2CCCCC2Cn2cccn2)c1` (configuration not stated), the cytotoxicity at 10 µM was -0.677%. On to `Cc1noc(C)c1CN(C)CC(=O)N1CCc2sccc2C1`, for which the cytotoxicity at 10 µM is -19.4%. Consider `CCCS(=O)(=O)NC(C)C(=O)NCc1ccnc(N2CCCC2)c1` (configuration not stated), for which the cytotoxicity at 10 µM was -13.6%.

Turning to `COc1ncccc1NC(=O)NC(C)c1nncn1C` (configuration not stated), the cytotoxicity at 10 µM was -18.8%. Consider `NC(=O)CN1CCCN(C(=O)Cc2ccc(F)c(Br)c2)CC1`, for which the cytotoxicity at 10 µM is 0.361%.

Regarding `CCc1nccn1C1CCCN(C(=O)Cc2ccc(OC)c(F)c2)C1` (configuration not stated), the cytotoxicity at 10 µM is -3.59%.

For the compound `Cc1ccc(-c2nnc(CNCCn3cc(C)cn3)o2)cc1`, the cytotoxicity at 10 µM is -12.1%. As for `CC(=O)Nc1nc(CN2CCOC(Cn3cc(C)cn3)C2)cs1` (configuration not stated), the cytotoxicity at 10 µM was 11.3%. On to `Cn1cnnc1C1CCCN(C(=O)Cc2ccc3c(c2)OCCO3)C1` (configuration not stated), for which the cytotoxicity at 10 µM was 0.626%.

For `O=C(c1cccc2c1OCO2)N1CCCC1Cn1cccn1` (configuration not stated), the cytotoxicity at 10 µM is 3.46%. Consider `NCCC(=O)Nc1ccc(-c2ccccc2)cc1`, for which the cytotoxicity at 10 µM was -1.81%. Consider `Cc1nc(CN2CCOCC3(CCN(c4cccnc4)CC3)C2)cs1`, for which the cytotoxicity at 10 µM is -12.2%. For `COCC1c2c(cnn2CC2CCOCC2)CCN1Cc1ccoc1` (configuration not stated) the value was -20%; for `CC1=N[C@@]2(CC[C@@H]3CNC[C@@H]32)C(=O)N1CC(C)C`, 2.98%.

As for `CC(=O)N1CCN(Cc2ccccn2)CC2(CC(=O)N(C)C2)C1` (configuration not stated), the cytotoxicity at 10 µM stood at 1.23%. For `O=C(Cc1ccccn1)N1CCC2(CC1)CC(Oc1ccccn1)CO2` (configuration not stated) the value was -0.0273%; for `CN(C)S(=O)(=O)N1C[C@H](Oc2cccnc2)[C@H]2OCCC[C@H]21`, 14.8%; for `O=C(c1ccncc1F)N1CC[C@@H]2OC(COCC3CC3)CC[C@@H]21` (some centres not stated), -4.03%.
